Several values for one entry are separate records, joined by “and”; a condition that tells them apart may be missing. Equal entries are not always repeated.
Assays:
GFP-ZIPK = GFP-ZIPK (Homo sapiens, UniProt O43293); test: FLECS elution from γ-linked ATP Sepharose; assay type: binding; conditions: for elution of GFP-ZIPK from ATP Sepharose: titration 0.1−300 µM
Summary of the method: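 Full-length ZIPK with N-terminal GFP was expressed in HEK293 cells. Crude lysate was bound to γ-linked ATP Sepharose for 0.5 h at 4 °C (pH 7.5, 60 mM MgCl₂), washed with high- then low-salt buffer, and split into 96-well filter plates. Test compound was added for 10 min at RT, as a 900 µM solution (screen) or 0.1−300 µM (titration), in 10% DMSO. Filtrate fluorescence was read at 485/535 nm. Controls were ATP 2−200 mM (positive) and 10% DMSO (negative). Hits were wells with >5000 counts (2.5 × background), checked by Western blot.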

PKN2 = PKN2 (Homo sapiens, UniProt Q16513); test: 33P-ATP filter-binding kinase assay; assay type: biochemical; conditions: read-out: % activity against kinase, kinome profile
Summary of the method: (§1)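 Kinome panel of 124 purified protein kinases run by an outside profiling centre using a ³³P-ATP filter-binding assay. Test compound was tested at 10 µM. Read-out is residual % enzyme activity.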

[1] = test system: human coronary artery smooth muscle cells (CA-VSMC); test: Phosphorylation in human coronary artery smooth muscle cells; assay type: cell-based; conditions: HS38 10 µM, 40 min
CK1α = CK1α (Homo sapiens, UniProt P48729); test: 33P-ATP filter-binding kinase assay; assay type: biochemical; conditions: read-out: % activity against kinase, kinome profile
Summary of the method: as §1

aortic SM cells = test: RLC20 phosphorylation in aortic smooth muscle cells, basal and S1P stimulated; assay type: cell-based, human; conditions: 50 µM, 30 min; for relative percent RLC20 phosphorylation, S1P stimulated state: S1P 0.25 µM
Summary of the method: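 A mouse aortic smooth muscle cell line was grown in AmnioMax with 10% FBS at 37 °C and 5% CO₂, then serum-starved for 16 h. Subconfluent cells were given S1P (0.25 µM, 5 min) or left basal. They were then treated with test compound (50 µM) or 0.1% DMSO for 30 min. Cells were lysed in 1% SDS, 300 mM NaCl and 50 mM Tris-HCl pH 7.5. Phospho-RLC20 was measured by Western blot and densitometry.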

PKA = PKA (Homo sapiens, UniProt P17612); test: 33P-ATP filter-binding kinase assay; assay type: biochemical; conditions: read-out: % activity against kinase, kinome profile
Summary of the method: as §1

CaMK2 = test: 33P-ATP filter-binding kinase assay; assay type: biochemical, human; conditions: read-out: % activity against kinase, kinome profile
Summary of the method: as §1

PIM1 = PIM1 (Homo sapiens, UniProt P11309); test: 33P-ATP filter-binding kinase assay; assay type: biochemical
smMLCK = smMLCK (Homo sapiens, UniProt Q15746); test: 33P-ATP filter-binding kinase assay; assay type: biochemical
[2] = test system: rat caudal arterial smooth muscle strips; test: Calyculin A induced contraction of rat caudal arterial smooth muscle strips; conditions: 100 µM, calyculin A 0.5 mM; for maximum contractile force: 3 h
Summary of the method: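 Intact rat caudal arterial smooth muscle strips were contracted with calyculin A (0.5 mM, 3 h). This was done in the presence of vehicle (DMSO) or test compound at 100 µM. Maximal force was expressed as percent of an initial reference KCl contraction. Time to reach 50% of maximal contraction after calyculin A was also calculated.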

PIM2 = PIM2 (Homo sapiens, UniProt Q9P1W9); test: 33P-ATP filter-binding kinase assay; assay type: biochemical
[3] = test system: rat caudal arterial smooth muscle; test: RLC20 phosphorylation in rat caudal arterial smooth muscle; conditions: 100 µM; 30 min CLa exposure
rabbit ileum = test: RLC20 and MYPT1 phosphorylation in Ca2+-sensitized rabbit ileum; conditions: HS38 50 µM
[4] = test system: rabbit ileum smooth muscle; test: Ca2+-independent force development in rabbit ileum after MC-LR; conditions: pCa 9.0; MC-LR 10 µM
IRAK4 = target: T1, IRAK4 (Homo sapiens, UniProt Q9NWZ3); test: 33P-ATP filter-binding kinase assay; assay type: biochemical
T1 sequence (Q9NWZ3 1-460): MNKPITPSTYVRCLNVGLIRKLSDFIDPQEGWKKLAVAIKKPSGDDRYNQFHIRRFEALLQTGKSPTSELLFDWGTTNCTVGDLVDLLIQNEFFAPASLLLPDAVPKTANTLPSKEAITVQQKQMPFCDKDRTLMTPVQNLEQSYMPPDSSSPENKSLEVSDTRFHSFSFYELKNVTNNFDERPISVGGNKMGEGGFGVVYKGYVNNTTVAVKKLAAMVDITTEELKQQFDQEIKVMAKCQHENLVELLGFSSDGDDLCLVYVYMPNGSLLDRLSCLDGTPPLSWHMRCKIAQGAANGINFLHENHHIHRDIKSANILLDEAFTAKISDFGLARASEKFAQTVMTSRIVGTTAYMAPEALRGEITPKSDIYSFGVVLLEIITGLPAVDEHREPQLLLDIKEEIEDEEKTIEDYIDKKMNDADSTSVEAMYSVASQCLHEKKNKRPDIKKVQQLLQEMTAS

ROCK2 = ROCK2 (Rattus norvegicus, UniProt Q62868); test: 33P-ATP filter-binding kinase assay; assay type: biochemical, human
DAPK3 = DAPK3 (Homo sapiens, UniProt O43293); test: KINOMEscan active-site dependent competition binding assay; conditions: DAPK3 (ZIPK); from Kd values
DAPK1 = DAPK1 (Homo sapiens, UniProt P53355); test: as above; conditions: from Kd values
Chain of DAPK1 (P53355 whole entry): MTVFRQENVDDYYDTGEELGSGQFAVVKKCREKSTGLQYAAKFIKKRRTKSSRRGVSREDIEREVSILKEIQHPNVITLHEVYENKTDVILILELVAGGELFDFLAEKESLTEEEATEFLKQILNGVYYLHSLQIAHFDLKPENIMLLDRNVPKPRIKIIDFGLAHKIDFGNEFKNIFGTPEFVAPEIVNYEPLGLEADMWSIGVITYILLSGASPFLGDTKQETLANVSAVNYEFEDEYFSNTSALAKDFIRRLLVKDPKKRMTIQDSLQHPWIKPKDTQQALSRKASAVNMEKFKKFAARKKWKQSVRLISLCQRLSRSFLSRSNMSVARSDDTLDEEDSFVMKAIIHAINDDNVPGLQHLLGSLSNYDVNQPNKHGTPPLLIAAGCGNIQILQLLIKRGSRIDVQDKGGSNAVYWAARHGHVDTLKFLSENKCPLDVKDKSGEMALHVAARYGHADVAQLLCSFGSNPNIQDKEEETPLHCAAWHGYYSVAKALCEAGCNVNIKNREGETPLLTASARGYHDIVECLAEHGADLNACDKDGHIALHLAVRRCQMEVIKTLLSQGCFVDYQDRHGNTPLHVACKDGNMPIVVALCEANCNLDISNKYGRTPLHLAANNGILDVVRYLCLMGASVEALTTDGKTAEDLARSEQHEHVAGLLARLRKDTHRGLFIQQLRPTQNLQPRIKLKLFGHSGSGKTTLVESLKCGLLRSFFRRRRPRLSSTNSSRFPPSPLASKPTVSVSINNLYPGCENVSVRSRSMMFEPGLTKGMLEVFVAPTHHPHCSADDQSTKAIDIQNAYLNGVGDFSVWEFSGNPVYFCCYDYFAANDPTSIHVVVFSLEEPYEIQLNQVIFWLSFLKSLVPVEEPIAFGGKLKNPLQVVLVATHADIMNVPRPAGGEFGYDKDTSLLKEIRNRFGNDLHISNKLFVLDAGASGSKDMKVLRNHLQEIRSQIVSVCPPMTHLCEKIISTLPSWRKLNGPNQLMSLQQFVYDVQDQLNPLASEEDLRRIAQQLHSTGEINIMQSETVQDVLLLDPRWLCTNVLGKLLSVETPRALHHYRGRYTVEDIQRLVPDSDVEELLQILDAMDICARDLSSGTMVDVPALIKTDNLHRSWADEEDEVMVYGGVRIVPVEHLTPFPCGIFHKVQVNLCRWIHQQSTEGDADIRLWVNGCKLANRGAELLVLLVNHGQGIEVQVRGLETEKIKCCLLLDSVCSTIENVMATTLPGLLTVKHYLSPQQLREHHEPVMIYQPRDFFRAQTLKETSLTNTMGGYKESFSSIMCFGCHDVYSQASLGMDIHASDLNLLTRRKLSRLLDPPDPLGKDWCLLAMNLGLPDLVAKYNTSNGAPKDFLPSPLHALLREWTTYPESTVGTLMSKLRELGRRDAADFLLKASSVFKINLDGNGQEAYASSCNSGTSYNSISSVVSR

Chain of GFP-ZIPK (O43293 whole entry): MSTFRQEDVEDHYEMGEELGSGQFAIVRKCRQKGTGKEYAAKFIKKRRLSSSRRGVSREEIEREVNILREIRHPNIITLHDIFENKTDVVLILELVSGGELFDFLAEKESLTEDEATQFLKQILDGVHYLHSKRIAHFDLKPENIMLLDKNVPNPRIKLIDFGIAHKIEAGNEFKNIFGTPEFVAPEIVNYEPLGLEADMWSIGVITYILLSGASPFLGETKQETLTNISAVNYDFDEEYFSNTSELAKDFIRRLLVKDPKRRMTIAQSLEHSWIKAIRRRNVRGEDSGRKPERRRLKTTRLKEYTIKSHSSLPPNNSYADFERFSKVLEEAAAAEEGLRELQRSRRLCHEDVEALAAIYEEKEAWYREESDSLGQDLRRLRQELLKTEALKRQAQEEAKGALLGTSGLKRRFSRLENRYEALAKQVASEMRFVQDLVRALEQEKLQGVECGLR
Chain of ROCK2 (Q62868 2-543 limits assumed): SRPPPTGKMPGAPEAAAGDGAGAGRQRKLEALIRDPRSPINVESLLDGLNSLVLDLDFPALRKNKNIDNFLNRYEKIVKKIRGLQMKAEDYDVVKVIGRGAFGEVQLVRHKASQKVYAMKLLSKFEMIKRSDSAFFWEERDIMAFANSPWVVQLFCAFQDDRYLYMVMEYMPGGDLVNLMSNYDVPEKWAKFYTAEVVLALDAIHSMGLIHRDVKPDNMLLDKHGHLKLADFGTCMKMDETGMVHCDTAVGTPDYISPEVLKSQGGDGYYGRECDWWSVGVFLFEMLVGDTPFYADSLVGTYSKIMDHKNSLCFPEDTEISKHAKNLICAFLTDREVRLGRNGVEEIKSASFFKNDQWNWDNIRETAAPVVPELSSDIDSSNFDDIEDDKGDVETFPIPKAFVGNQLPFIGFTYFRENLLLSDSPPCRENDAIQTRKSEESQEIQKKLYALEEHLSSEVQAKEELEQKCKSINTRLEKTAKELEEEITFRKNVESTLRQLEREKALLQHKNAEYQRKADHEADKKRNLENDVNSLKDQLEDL
Chain of DAPK3 (O43293 whole entry): as the sequence (O43293 whole entry) above
Chain of CK1α (P48729 whole entry): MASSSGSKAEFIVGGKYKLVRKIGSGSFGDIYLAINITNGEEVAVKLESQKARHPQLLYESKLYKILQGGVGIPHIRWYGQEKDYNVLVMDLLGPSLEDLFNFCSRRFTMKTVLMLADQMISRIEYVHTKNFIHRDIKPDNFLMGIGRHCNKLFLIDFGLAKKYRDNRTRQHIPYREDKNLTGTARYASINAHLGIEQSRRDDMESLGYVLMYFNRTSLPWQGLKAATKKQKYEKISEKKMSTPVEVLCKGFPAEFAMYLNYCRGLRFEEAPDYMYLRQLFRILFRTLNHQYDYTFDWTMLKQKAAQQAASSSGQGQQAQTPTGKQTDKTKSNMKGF
Chain of PKN2 (Q16513 whole entry): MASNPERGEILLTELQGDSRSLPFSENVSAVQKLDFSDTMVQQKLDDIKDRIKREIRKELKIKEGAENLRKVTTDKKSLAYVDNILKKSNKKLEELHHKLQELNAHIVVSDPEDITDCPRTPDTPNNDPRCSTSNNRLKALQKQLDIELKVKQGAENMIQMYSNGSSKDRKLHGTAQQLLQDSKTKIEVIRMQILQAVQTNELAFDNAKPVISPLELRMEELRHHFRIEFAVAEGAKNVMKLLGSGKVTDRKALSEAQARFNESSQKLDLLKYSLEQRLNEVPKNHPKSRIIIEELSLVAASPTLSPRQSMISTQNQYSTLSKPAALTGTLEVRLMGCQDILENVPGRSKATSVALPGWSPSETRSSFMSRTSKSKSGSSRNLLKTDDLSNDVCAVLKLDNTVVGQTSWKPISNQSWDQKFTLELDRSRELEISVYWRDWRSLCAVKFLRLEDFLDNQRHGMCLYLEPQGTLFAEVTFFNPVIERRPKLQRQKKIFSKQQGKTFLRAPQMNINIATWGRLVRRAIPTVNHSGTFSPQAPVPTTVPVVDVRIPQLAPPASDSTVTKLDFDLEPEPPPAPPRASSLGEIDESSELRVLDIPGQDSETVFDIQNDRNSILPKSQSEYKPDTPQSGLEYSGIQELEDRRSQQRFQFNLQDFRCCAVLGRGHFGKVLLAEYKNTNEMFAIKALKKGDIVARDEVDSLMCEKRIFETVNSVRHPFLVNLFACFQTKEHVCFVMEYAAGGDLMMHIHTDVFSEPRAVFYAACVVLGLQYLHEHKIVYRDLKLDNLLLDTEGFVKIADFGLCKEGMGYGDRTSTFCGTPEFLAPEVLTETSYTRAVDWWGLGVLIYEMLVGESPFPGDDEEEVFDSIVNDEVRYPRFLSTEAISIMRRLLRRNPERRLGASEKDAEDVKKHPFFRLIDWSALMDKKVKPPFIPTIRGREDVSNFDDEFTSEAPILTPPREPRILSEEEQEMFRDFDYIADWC
Chain of PIM1 (P11309 whole entry): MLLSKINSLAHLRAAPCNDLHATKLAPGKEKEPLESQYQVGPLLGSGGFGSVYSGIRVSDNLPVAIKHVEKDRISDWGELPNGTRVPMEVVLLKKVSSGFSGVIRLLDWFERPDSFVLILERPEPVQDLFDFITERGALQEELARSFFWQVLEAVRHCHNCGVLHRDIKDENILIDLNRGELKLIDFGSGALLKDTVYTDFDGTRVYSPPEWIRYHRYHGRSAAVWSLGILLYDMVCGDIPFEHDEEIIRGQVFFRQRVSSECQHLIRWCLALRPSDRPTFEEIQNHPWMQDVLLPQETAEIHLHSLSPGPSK
Chain of smMLCK (Q15746 1464-1719 limits assumed): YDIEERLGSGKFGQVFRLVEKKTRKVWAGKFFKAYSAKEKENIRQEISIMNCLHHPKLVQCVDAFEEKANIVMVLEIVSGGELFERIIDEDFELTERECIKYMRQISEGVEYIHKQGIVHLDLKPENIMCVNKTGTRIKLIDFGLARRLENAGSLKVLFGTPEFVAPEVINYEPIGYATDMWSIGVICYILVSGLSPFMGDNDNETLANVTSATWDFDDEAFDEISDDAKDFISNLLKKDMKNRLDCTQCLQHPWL
Chain of PIM2 (Q9P1W9 whole entry): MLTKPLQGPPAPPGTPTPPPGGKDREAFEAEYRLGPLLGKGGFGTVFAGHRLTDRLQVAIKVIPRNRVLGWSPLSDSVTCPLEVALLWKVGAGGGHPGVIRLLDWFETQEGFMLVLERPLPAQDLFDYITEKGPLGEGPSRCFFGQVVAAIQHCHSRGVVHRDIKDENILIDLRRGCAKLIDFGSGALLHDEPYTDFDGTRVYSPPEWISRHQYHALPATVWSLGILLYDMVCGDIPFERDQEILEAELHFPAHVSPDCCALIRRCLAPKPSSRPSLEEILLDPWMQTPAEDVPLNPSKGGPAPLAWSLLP

Compound: O=S(=O)(c1cccc2c(I)cccc12)N1CCCNCC1 [ML-7, reference compound]
- elution of GFP-ZIPK from ATP Sepharose (GFP-ZIPK): failed to elute GFP-ZIPK

Compound: CC(Sc1nc2c(cnn2-c2cccc(Cl)c2)c(=O)[nH]1)C(N)=O (stereo not shown) [HS38, 2-((1-(3-chlorophenyl)-4-oxo-4,5-dihydro-1H-pyrazolo[3,4-d]pyrimidin-6-yl)thio)propanamide]
- inhibition (PKN2): < 10%
- phosphorylation state of Par-4 [1]: not significantly affected
- phosphorylation state of T855 of MYPT1 [1]: not significantly affected
- decrease in RLC20 phosphorylation ([1]; serum-free and 5% FBS conditions): 21−23%
- inhibition (CK1α): < 10%
- relative percent RLC20 phosphorylation, basal (unstimulated) state (aortic SM cells): significantly decreased
- relative percent RLC20 phosphorylation, S1P stimulated state (aortic SM cells): significantly decreased
- inhibition (PKA): < 10%
- inhibition (CaMK2): < 10%
- increase in fluorescence above background (GFP-ZIPK; FLECS screen, elution of GFP-ZIPK, drug candidate 900 µM solution): > 4 fold
- elution of GFP-ZIPK from ATP Sepharose (GFP-ZIPK): produced a sigmoidal curve
- fold less potent than against DAPK1 and PIM3 (PIM1): ~ 10 fold
- fold less potent than against DAPK1 and PIM3 (smMLCK): ~ 100 fold
- time required to reach 50% of maximal contraction (t1/2 max) [2]: more than doubled
- maximum contractile force [2]: without significantly affecting
- fold less potent than against DAPK1 and PIM3 (PIM2): ~ 100 fold
- RLC20 phosphorylation [3]: significant reduction
- MYPT1 Thr696 phosphorylation level (rabbit ileum): significantly reduced
- RLC20 phosphorylation level (rabbit ileum): significantly reduced
- lag time to the onset of force [4]: increased
- rate of force development (t1/2) [4]: increased
- fold less potent than against DAPK1 and PIM3 (IRAK4): ~ 10 fold
- IC50 (ROCK2): > 200 µM
- activity against ROCK2 (ROCK2; ROCK2, duplicate validation): completely inactive
- inhibition (ROCK2; read-out: % activity against kinase, ROCK2, kinome profile): < 10%

Compound: O=c1[nH]c(SCCO)nc2c1cnn2-c1cccc(Cl)c1 [HS43, 1-(3-Chlorophenyl)-6-((2-hydroxyethyl)thio)-1,5-dihydro-4H-pyrazolo[3,4-d]pyrimidin-4-one]
- fold less potent than HS38 / lower affinity (DAPK3): 5 fold and ~ 5 fold
- relative percent RLC20 phosphorylation, basal (unstimulated) state (aortic SM cells): did not significantly affect
- relative percent RLC20 phosphorylation, S1P stimulated state (aortic SM cells): did not significantly affect
- elution of GFP-ZIPK from ATP Sepharose (GFP-ZIPK): eluted far less GFP-ZIPK
- time required to reach 50% of maximal contraction (t1/2 max) [2]: did not significantly affect
- maximum contractile force [2]: did not significantly affect
- fold less potent than HS38 (DAPK1): ~ 5 fold
- RLC20 phosphorylation [3]: did not affect

Source: paper PMC4445880 (ACS chemical biology, 2013)
